Results taken from ChEMBL document CHEMBL1126671 (J Med Chem, 1993).

Experiments:
Homo sapiens = species: Homo sapiens; assay: Inhibition of TPA-stimulated 47-kDa protein phosphorylation in platelets; type: functional
Procedure, shortened: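 Procedure as in earlier work; TPA-stimulated 47-kDa protein phosphorylation in platelets; triplicate points per assay; IC50 is the mean of at least three independent assays.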

Protein kinase C (PKC) = assay: Inhibition of protein kinase C (PKC) of rat brain
[1] = Antagonistic effect on allogenic mixed lymphocyte reaction; type: functional
Procedure, shortened: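 Allogeneic mixed lymphocyte reaction run by a published method; triplicate points per assay; IC50 is the mean of at least three independent assays.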

[2] = Inhibition of protein kinase A was evaluated as Inhibitory concentration
Procedure, shortened: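 PKA from bovine heart; procedure as in earlier work; triplicate points per assay; IC50 is the mean of at least two independent assays.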

[3] = target: cAMP-dependent protein kinase (PKA) (Homo sapiens, UniProt P22694+P17612+P22612); assay: Inhibition of human neutrophil protein kinase A (PKA); type: protein assay
[4] = target: Protein kinase C, PKC; classical (Rattus norvegicus, UniProt P05696+P68403+P63319); assay: Inhibition of protein kinase C was evaluated as Inhibitory concentration; type: protein assay
Procedure, shortened: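 Rat brain PKC; procedure as in earlier work; triplicate points per assay; IC50 is the mean of at least two independent assays.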

[5] = Inhibition of human neutrophil protein kinase C (PKC)
[6] = (§1) Inhibition of rabbit muscle phosphorylase kinase (PhK); parameters: species or system Oryctolagus cuniculus
[7] = target: Proto-oncogene tyrosine-protein kinase Src (Homo sapiens, UniProt P12931); assay: Inhibition of human p60 c-src
Chain of Proto-oncogene tyrosine-protein kinase Src (P12931 2-536 limits assumed): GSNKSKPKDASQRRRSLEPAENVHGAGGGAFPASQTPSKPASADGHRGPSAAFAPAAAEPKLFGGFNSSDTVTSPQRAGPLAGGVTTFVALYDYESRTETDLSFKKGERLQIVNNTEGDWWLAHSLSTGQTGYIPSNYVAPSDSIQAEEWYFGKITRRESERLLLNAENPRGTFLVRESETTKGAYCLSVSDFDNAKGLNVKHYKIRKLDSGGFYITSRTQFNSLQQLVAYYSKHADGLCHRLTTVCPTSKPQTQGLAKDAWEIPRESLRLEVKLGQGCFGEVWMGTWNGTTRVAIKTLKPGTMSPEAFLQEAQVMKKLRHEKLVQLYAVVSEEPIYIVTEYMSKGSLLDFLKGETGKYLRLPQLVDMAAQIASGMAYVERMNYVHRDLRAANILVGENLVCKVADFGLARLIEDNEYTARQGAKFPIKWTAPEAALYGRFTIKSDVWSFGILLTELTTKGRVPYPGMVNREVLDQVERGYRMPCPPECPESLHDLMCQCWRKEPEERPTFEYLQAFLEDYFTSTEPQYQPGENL
Procedure, shortened: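 Human p60c-src (20 units) with angiotensin II substrate (60 µg), 10 µM [γ-32P]ATP, 10 mM MgCl2, in 50 mM HEPES, 0.1 mM EDTA, 0.015% Brij 35, pH 7.5; final DMSO 10%. Incubated 60 min at 30 °C, stopped with 40 mM EDTA. Aliquots spotted on phosphocellulose paper, washed with orthophosphoric acid, counted by liquid scintillation.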

[8] = target: Tyrosine-protein kinase Lck (Homo sapiens, UniProt P06239); assay: Inhibition of human p56 lck
Chain of Tyrosine-protein kinase Lck (P06239 whole entry): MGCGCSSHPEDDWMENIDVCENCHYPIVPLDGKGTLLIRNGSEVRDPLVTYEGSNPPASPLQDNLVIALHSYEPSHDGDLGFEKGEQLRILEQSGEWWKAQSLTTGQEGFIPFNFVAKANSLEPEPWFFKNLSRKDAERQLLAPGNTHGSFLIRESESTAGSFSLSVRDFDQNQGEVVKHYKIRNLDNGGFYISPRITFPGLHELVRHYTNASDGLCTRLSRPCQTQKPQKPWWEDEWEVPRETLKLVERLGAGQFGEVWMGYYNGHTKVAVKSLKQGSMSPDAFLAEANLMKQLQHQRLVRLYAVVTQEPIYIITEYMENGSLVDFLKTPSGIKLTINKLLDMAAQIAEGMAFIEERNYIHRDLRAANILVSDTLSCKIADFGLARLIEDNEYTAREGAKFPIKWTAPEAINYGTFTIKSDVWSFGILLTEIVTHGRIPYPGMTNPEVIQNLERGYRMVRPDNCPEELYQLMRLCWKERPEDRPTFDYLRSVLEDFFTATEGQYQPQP

[9] = Inhibition of rat liver casein kinase II
[10] = Inhibition of human platelet protein kinase C (PKC)
[11] = as §1; parameters: species or system Oryctolagus cuniculus; remark: listed apart in the source
Procedure, shortened: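 Rabbit muscle phosphorylase kinase; procedure as in earlier work; triplicate points per assay; IC50 is the mean of at least two independent assays.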

[12] = target: Protein kinase C, PKC; classical/novel; assay: Antagonistic effect on TPA-stimulated CD3 down-regulation in T-cells; type: functional
Procedure, shortened: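 Procedure as in earlier work; TPA-stimulated CD3 down-regulation in T-cells; triplicate points per assay; IC50 is the mean of at least two independent assays.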

SMILES: CN(C)CC1CCn2c(c(C3=C(c4cn(C)c5ccccc45)C(=O)NC3=O)c3ccccc32)C1.Cl (stereo not drawn)
- IC50 (Homo sapiens): 950 nM
- IC50 (Protein kinase C (PKC)): 42 nM
- IC50 [1]: 540 nM
- IC50 [2]: 8600 nM
- IC50 [3]: 5900 nM
- IC50 [4]: 42 nM
- IC50 [5]: 32 nM
- IC50 [6]: 1100 nM
- IC50 [7]: > 100000 nM
- IC50 [8]: > 100000 nM
- IC50 [9]: > 100000 nM
- IC50 [10]: 45 nM

SMILES: Cn1cc(C2=C(c3c4n(c5ccccc35)CCC(CN)C4)C(=O)NC2=O)c2ccccc21 (stereo not drawn)
- IC50 (Homo sapiens): 460 nM
- IC50 (Protein kinase C (PKC)): 7.6 nM
- IC50 [1]: 470 nM
- IC50 [2]: 2800 nM
- IC50 [3]: 1200 nM
- IC50 [4]: 7.6 nM
- IC50 [5]: 4.8 nM
- IC50 [7]: > 100000 nM
- IC50 [8]: > 100000 nM
- IC50 [11]: 1300 nM
- IC50 [9]: > 100000 nM
- IC50 [12]: 600 nM
- IC50 [10]: 12 nM

SMILES: Cn1cc(C2=C(c3c4n(c5ccccc35)CCCCC4)C(=O)NC2=O)c2ccccc21
- IC50 [2]: > 100000 nM
- IC50 [4]: 450 nM

SMILES: Cn1cc(C2=C(c3c4n(c5ccccc35)CC(N)CC4)C(=O)NC2=O)c2ccccc21 (stereo not drawn)
- IC50 [2]: 4100 nM
- IC50 [4]: 135 nM

SMILES: Cn1cc(C2=C(c3cn(CCCN)c4ccccc34)C(=O)NC2=O)c2ccccc21
- IC50 [4]: 75 nM

SMILES: Cn1cc(C2=C(c3c4n(c5ccccc35)CCCC4)C(=O)NC2=O)c2ccccc21
- IC50 [2]: 23000 nM
- IC50 [4]: 155 nM

SMILES: Cn1cc(C2=C(c3c4n(c5ccccc35)CCNC4)C(=O)NC2=O)c2ccccc21
- IC50 [2]: 3200 nM
- IC50 [4]: 540 nM

SMILES: Cn1cc(C2=C(c3c4n(c5ccccc35)CCC(N)CC4)C(=O)NC2=O)c2ccccc21 (stereo not drawn)
- IC50 [2]: 2400 nM
- IC50 [4]: 100 nM

SMILES: Cn1cc(C2=C(c3c4n(c5ccccc35)CCCC(CN)C4)C(=O)NC2=O)c2ccccc21 (stereo not drawn)
- IC50 [2]: 34000 nM
- IC50 [4]: 272 nM

SMILES: Cn1cc(C2=C(c3c4n(c5ccccc35)CC(CN)CC4)C(=O)NC2=O)c2ccccc21 (stereo not drawn)
- IC50 [2]: 1100 nM
- IC50 [4]: 15 nM

SMILES: CNCC1CCn2c(c(C3=C(c4cn(C)c5ccccc45)C(=O)NC3=O)c3ccccc32)C1.Cl (stereo not drawn)
- IC50 [2]: 4800 nM
- IC50 [4]: 9.8 nM

SMILES: Cn1cc(C2=C(c3c4n(c5ccccc35)CCC4)C(=O)NC2=O)c2ccccc21
- IC50 [2]: 68000 nM
- IC50 [4]: 210 nM

SMILES: Cn1cc(C2=C(c3c4n(c5ccccc35)CCC(CN)CC4)C(=O)NC2=O)c2ccccc21 (stereo not drawn)
- IC50 [2]: 2600 nM
- IC50 [4]: 16.5 nM

SMILES: Cn1cc(C2=C(c3c4n(c5ccccc35)CC[C@@H](CN)C4)C(=O)NC2=O)c2ccccc21
- IC50 [2]: 900 nM
- IC50 [4]: 10 nM

SMILES: Cn1cc(C2=C(c3c4n(c5ccccc35)CCC(N)C4)C(=O)NC2=O)c2ccccc21 (stereo not drawn)
- IC50 [2]: 3300 nM
- IC50 [4]: 110 nM

SMILES: CN[C@@H]1C[C@H]2O[C@@](C)([C@@H]1OC)n1c3ccccc3c3c4c(c5c6ccccc6n2c5c31)C(=O)NC4 [STAUROSPORINE]
- IC50 [5]: 2.5 nM

SMILES: Cn1cc(C2=C(c3c4n(c5ccccc35)CCC(CCN)C4)C(=O)NC2=O)c2ccccc21 (stereo not drawn)
- IC50 [2]: 24000 nM
- IC50 [4]: 47 nM

SMILES: Cn1cc(C2=C(c3c4n(c5ccccc35)CC(CN)C4)C(=O)NC2=O)c2ccccc21 (stereo not drawn)
- IC50 [2]: 3900 nM
- IC50 [4]: 14 nM

SMILES: Cn1cc(C2=C(c3c4n(c5ccccc35)CC[C@H](CN)C4)C(=O)NC2=O)c2ccccc21
- IC50 [2]: 12100 nM
- IC50 [4]: 4.1 nM

SMILES: Cl.Cn1cc(C2=C(c3c4n(c5ccccc35)CC(CCN)CC4)C(=O)NC2=O)c2ccccc21 (stereo not drawn)
- IC50 [2]: 4500 nM
- IC50 [4]: 23 nM

SMILES: Cn1cc(C2=C(c3c4n(c5ccccc35)CC(CN)CCC4)C(=O)NC2=O)c2ccccc21 (stereo not drawn)
- IC50 [2]: 12800 nM
- IC50 [4]: 400 nM

SMILES: Cn1cc(C2=C(c3c4n(c5ccccc35)CCC(C[N+](C)(C)C)C4)C(=O)NC2=O)c2ccccc21 (stereo not drawn)
- IC50 [2]: 92500 nM
- IC50 [4]: 49 nM
